Source: ChEMBL document CHEMBL1125920, “Synthesis and biological activity of 5-alkyl-1,7,8-trisubstituted-6-fluoroquinoline-3-carboxylic acids” (1991)
Converted amounts (≈) assume the structure as drawn.

Assays:
Streptococcus pneumoniae = assay: Antibacterial activity was determined against gram positive organism, Streptococcus pneumoniae (SV-1); assay type: functional
Procedure, shortened: (§1)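 MIC by standard microtitration against a panel of 10 representative Gram-negative and Gram-positive organisms; values reported in µg/mL.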

Mus musculus [1] = assay: In vivo subcutaneous protective dose was determined in female charles river CD-1 mice infected with Escherichia coli (vogel); assay type: functional; details: sc, read-out: PD50
Procedure, shortened: (§2)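 Acute lethal systemic infection model in mice; drug given by subcutaneous injection; potency read out as median protective dose (PD50), in mg/kg.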

[2] = MIC ratio measured as the mean MICs of gram-negative bacteria; assay type: functional
Procedure, shortened: (§3)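 Geometric mean of the MICs (µg/mL) over the Gram-negative or the Gram-positive strains of the 10-organism microtitration panel, calculated separately for each class.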

Mus musculus [3] = assay: In vivo oral protective dose was determined in female charles river CD-1 mice infected with Escherichia coli (vogel); assay type: functional; details: for ED50: Mus musculus, po, read-out: PD50
Procedure, shortened: (§4)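 Acute lethal systemic infection model in mice; drug given orally by gavage; potency read out as median protective dose (PD50), in mg/kg.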

Klebsiella pneumoniae = assay: Antibacterial activity was determined against gram negative organism, K. pneumoniae (MGH-2); assay type: functional; procedure, shortened: as §1
[4] = MIC ratio measured as the mean MICs of gram-positive bacteria; assay type: functional; procedure, shortened: as §3
Staphylococcus aureus [5] = assay: Antibacterial activity was determined against gram positive organism, Staphylococcus aureus (UC76); assay type: functional; procedure, shortened: as §1
Enterococcus faecalis = assay: Antibacterial activity was determined against gram positive organism, Streptococcus faecalis (MGH-2); assay type: functional; procedure, shortened: as §1
Bacteria = assay: Antibacterial activity was determined against gram negative organism, Providencia rettgeri. (M1771); assay type: functional; procedure, shortened: as §1
Staphylococcus aureus [6] = assay: Antibacterial activity was determined against gram positive organism, Staphylococcus aureus (H228); assay type: functional; procedure, shortened: as §1
Mus musculus [7] = assay: In vivo oral protective dose was determined in female charles river CD-1 mice infected with Streptococcus pneumoniae; assay type: functional; details: read-out: PD50; procedure, shortened: as §4
Pseudomonas aeruginosa = assay: Antibacterial activity was determined against gram negative organism, Pseudomonas aeruginosa (UI-18); assay type: functional; procedure, shortened: as §1
Streptococcus pyogenes = assay: Antibacterial activity was determined against gram positive organism, Streptococcus pyogenes (C203); assay type: functional; procedure, shortened: as §1
Mus musculus [8] = assay: In vivo subcutaneous protective dose was determined in female charles river CD-1 mice infected with Streptococcus pneumoniae; assay type: functional; details: sc, read-out: PD50; procedure, shortened: as §2
Escherichia coli = assay: Antibacterial activity was determined against gram negative organism, E. coli(vogel); assay type: functional; procedure, shortened: as §1
Enterobacter cloacae = assay: Antibacterial activity against gram negative organism, […] (MA2646); assay type: functional
[9] = target: DNA gyrase (Escherichia coli) (UniProt P0AES6+P0AES4)

Structure (SMILES)	MIC (Streptococcus pneumoniae) [mg/L]	ED50 (Mus musculus [1]) [mg/kg]	Ratio [2]	ED50 (Mus musculus [3]) [mg/kg]	MIC (Klebsiella pneumoniae) [mg/L]	Ratio [4]	MIC (Staphylococcus aureus [5]) [mg/L]	MIC (Enterococcus faecalis) [mg/L]	MIC (Bacteria) [mg/L]	MIC (Staphylococcus aureus [6]) [mg/L]	ED50 (Mus musculus [7]) [mg/kg]	MIC (Pseudomonas aeruginosa) [mg/L]	MIC (Streptococcus pyogenes) [mg/L]	ED50 (Mus musculus [8]) [mg/kg]	MIC (Escherichia coli) [mg/L]	MIC (Enterobacter cloacae) [mg/L]	DNA cleavage [9] [µg/mL]	PD50 (Mus musculus [3]) [mg/kg]
CC1CN(c2cc3c(cc2F)c(=O)c(C(=O)O)cn3C2CC2)CCN1 (stereo unspecified)	0.2 (≈ 0.579 µM)	0.4	0.066	1	0.05 (≈ 0.145 µM)	0.23	0.1 (≈ 0.29 µM)	0.4 (≈ 1.16 µM)	0.1 (≈ 0.29 µM)	0.4 (≈ 1.16 µM)	39	0.4 (≈ 1.16 µM)	0.2 (≈ 0.579 µM)	12				
Cc1c(F)c(N2CCC(N)C2)c(Cl)c2c1c(=O)c(C(=O)O)cn2C1CC1 (stereo unspecified)	0.025 (≈ 0.0658 µM)		0.05		0.05 (≈ 0.132 µM)	0.029	0.013 (≈ 0.0342 µM)	0.05 (≈ 0.132 µM)	0.05 (≈ 0.132 µM)	0.025 (≈ 0.0658 µM)		0.2 (≈ 0.527 µM)	0.05 (≈ 0.132 µM)		0.013 (≈ 0.0342 µM)	0.05 (≈ 0.132 µM)	0.3	
Cc1c(F)c(N2CCC(C)(CN)C2)c(F)c2c1c(=O)c(C(=O)O)cn2C1CC1 (stereo unspecified)	0.003 (≈ 0.00766 µM)		0.13		0.1 (≈ 0.255 µM)	0.0053	0.003 (≈ 0.00766 µM)	0.025 (≈ 0.0639 µM)	0.2 (≈ 0.511 µM)	0.006 (≈ 0.0153 µM)		0.8 (≈ 2.04 µM)	0.003 (≈ 0.00766 µM)		0.05 (≈ 0.128 µM)	0.05 (≈ 0.128 µM)	3.75	
Cc1c(F)c(N2CCC(N)C2)cc2c1c(=O)c(C(=O)O)cn2C1CC1 (stereo unspecified)	0.013 (≈ 0.0376 µM)	0.7	0.087	9.5	0.1 (≈ 0.29 µM)	0.05	0.025 (≈ 0.0724 µM)	0.4 (≈ 1.16 µM)	0.1 (≈ 0.29 µM)	0.1 (≈ 0.29 µM)		0.4 (≈ 1.16 µM)	0.025 (≈ 0.0724 µM)		0.025 (≈ 0.0724 µM)	0.05 (≈ 0.145 µM)	0.38	
O=C(O)c1cn(C2CC2)c2c(F)c(N3CCNCC3)c(F)cc2c1=O		0.25	0.076	0.45		0.4			0.1 (≈ 0.286 µM)		59			29		0.05 (≈ 0.143 µM)	0.5	
CCNCC1CCN(c2c(F)cc3c(=O)c(C(=O)O)cn(C4CC4)c3c2F)C1 (stereo unspecified) [PD-117558]		1	0.13	4.2	0.1 (≈ 0.255 µM)	0.025	0.013 (≈ 0.0332 µM)		0.2 (≈ 0.511 µM)		3.3	0.4 (≈ 1.02 µM)	0.025 (≈ 0.0639 µM)	2			0.25	
Cc1c(F)c(N2CCNCC2)c(Cl)c2c1c(=O)c(C(=O)O)cn2C1CC1	0.1 (≈ 0.263 µM)		0.087		0.1 (≈ 0.263 µM)	0.087	0.025 (≈ 0.0658 µM)	0.2 (≈ 0.527 µM)	0.2 (≈ 0.527 µM)	0.05 (≈ 0.132 µM)		0.2 (≈ 0.527 µM)	0.2 (≈ 0.527 µM)		0.025 (≈ 0.0658 µM)	0.05 (≈ 0.132 µM)	1.5	
CCNCC1CCN(c2cc3c(c(C)c2F)c(=O)c(C(=O)O)cn3-c2ccc(F)cc2F)C1 (stereo unspecified)	0.025 (≈ 0.0544 µM)		1.05		0.8 (≈ 1.74 µM)	0.05	0.025 (≈ 0.0544 µM)	0.2 (≈ 0.435 µM)	1.6 (≈ 3.48 µM)	0.1 (≈ 0.218 µM)		3.1 (≈ 6.75 µM)	0.025 (≈ 0.0544 µM)		0.4 (≈ 0.871 µM)	0.8 (≈ 1.74 µM)	0.75	
NC1CCN(c2cc3c(cc2F)c(=O)c(C(=O)O)cn3C2CC2)C1 (stereo unspecified)	0.1 (≈ 0.302 µM)	0.5	0.057	3.4		0.075			0.1 (≈ 0.302 µM)			0.2 (≈ 0.604 µM)			0.025 (≈ 0.0754 µM)		0.1	3.4
Cc1c(F)c(N2CCC(N)C2)cc2c1c(=O)c(C(=O)O)cn2-c1ccc(F)cc1F (stereo unspecified)	0.025 (≈ 0.0599 µM)		0.13		0.1 (≈ 0.24 µM)	0.038	0.013 (≈ 0.0311 µM)	0.1 (≈ 0.24 µM)	0.2 (≈ 0.479 µM)	0.05 (≈ 0.12 µM)		0.8 (≈ 1.92 µM)	0.05 (≈ 0.12 µM)		0.05 (≈ 0.12 µM)	0.05 (≈ 0.12 µM)	0.37	
NC1CCN(c2c(F)cc3c(=O)c(C(=O)O)cn(C4CC4)c3c2F)C1 (stereo unspecified)	0.05 (≈ 0.143 µM)	0.4	0.029	1		0.044	0.013 (≈ 0.0372 µM)		0.05 (≈ 0.143 µM)		15			6	0.013 (≈ 0.0372 µM)		0.25	
